Active and inactive are the calls of the source. The calls are words filed in the database; no cut-off is given here.
Columns and labels:
[1] = biological target: T1, Androgen receptor/Baculoviral IAP repeat-containing protein 2 (Homo sapiens, UniProt P10275+Q13490); test: Induction of AR/cIAP1 interaction in human 22Rv1 cells assessed as ubiquitin proteasome system mediated androgen receptor protein degradation at 1 to 3 uM after 6 hrs by Western blot analysis; type: cell-based
Outline: (§1)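 22Rv1 cells were treated with compound, or with separate ligands (30 μM or 3 μM each), for 6 h. Lysates in SDS buffer (0.1 M Tris pH 8.0, 1% SDS) were normalized by BCA, run on SDS-PAGE and immunoblotted. AR/GAPDH ratio was normalized to vehicle as 100. DC50 is the concentration giving 50% AR reduction; means ± SD, n = 3; t-test against vehicle.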

[2] = biological target: T1, Androgen receptor/Baculoviral IAP repeat-containing protein 2; test: Induction of AR/cIAP1 interaction in human 22Rv1 cells assessed as ubiquitin proteasome system mediated androgen receptor protein degradation at 3 uM after 6 hrs by Western blot analysis; type: cell-based; outline: as §1
[3] = biological target: T1, Androgen receptor/Baculoviral IAP repeat-containing protein 2; test: Induction of AR/cIAP1 interaction in human 22Rv1 cells assessed as ubiquitin proteasome system mediated androgen receptor protein degradation at 3 uM by Western blot analysis; type: cell-based; settings: TDE = time-dependent effect; outline: as §1
[4] = biological target: T1, Androgen receptor/Baculoviral IAP repeat-containing protein 2; test: Induction of AR/cIAP1 interaction in human 22Rv1 cells assessed as ubiquitin proteasome system mediated androgen receptor protein degradation at 3 uM in presence of proteasome inhibitor MG132 after 6 hrs by Western blot analysis; type: cell-based
Outline: (§2)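 22Rv1 or VCaP cells were given 3 μM degrader with or without 10 μM proteasome inhibitor over a time course. AR was detected by Western blot (SDS lysis, BCA normalization) and AR/GAPDH was normalized to vehicle as 100. Means ± SD, n = 3.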

[5] = biological target: T1, Androgen receptor/Baculoviral IAP repeat-containing protein 2; test: Induction of AR/cIAP1 interaction in human VCaP cells assessed as ubiquitin proteasome system mediated androgen receptor protein degradation at 3 uM in presence of proteasome inhibitor MG132 after 6 hrs by Western blot analysis; type: cell-based; outline: as §2
[6] = biological target: T1, Androgen receptor/Baculoviral IAP repeat-containing protein 2; test: Induction of AR/cIAP1 interaction in human VCaP cells assessed as ubiquitin proteasome system mediated androgen receptor protein degradation by measuring reduction in DHT-stimulated PSA mRNA expression at 3 uM after 24 hrs by qPCR analysis; type: cell-based
Outline: (§3)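 VCaP cells were held 2 days in phenol red-free RPMI + 5% charcoal-stripped FBS, then given 1 nM DHT with or without 3 μM compound for 24 h. RNA was isolated and cDNA made from 1 μg with oligo-dT. qPCR used the comparative Ct method, with values relative to vehicle = 1. Means ± SD, n = 3.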

[7] = biological target: T1, Androgen receptor/Baculoviral IAP repeat-containing protein 2; test: Induction of AR/cIAP1 interaction in human VCaP cells assessed as ubiquitin proteasome system mediated androgen receptor protein degradation by measuring reduction in DHT-stimulated TMPRSS2 mRNA expression at 3 uM after 24 hrs by qPCR analysis; type: cell-based; outline: as §3
[8] = biological target: T1, Androgen receptor/Baculoviral IAP repeat-containing protein 2; test: Induction of AR/cIAP1 interaction in human VCaP cells assessed as ubiquitin proteasome system mediated androgen receptor protein degradation by measuring reduction in DHT-stimulated KLK2 mRNA expression at 3 uM after 24 hrs by qPCR analysis; type: cell-based; outline: as §3
[9] = biological target: T1, Androgen receptor/Baculoviral IAP repeat-containing protein 2; test: Induction of AR/cIAP1 interaction in human VCaP cells assessed as ubiquitin proteasome system mediated androgen receptor protein degradation by measuring reduction in DHT-stimulated NKX3.1 mRNA expression at 3 uM after 24 hrs by qPCR analysis; type: cell-based; outline: as §3
[10] = tested on: VCaP; test: Cytotoxicity against human VCaP cells at 3 uM after 48 hrs by WST-8 assay; type: functional, cell-based
Outline: (§4)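 Seeded at 5 × 10^3 cells/well; compound added after 24 h and incubated 48 h. WST-8 reagent then added for 0.5 h at 37 °C, 5% CO2, with absorbance read at 450 nm. A549, PC-3, LNCaP and VCaP were kept in RPMI-1640 + 10% FBS; HT1080 in DMEM + 10% FBS. Means ± SD, n = 3; Student's t-test against vehicle.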

[11] = tested on: LNCaP; test: Cytotoxicity against human LNCAP cells expressing androgen receptor at 3 uM after 48 hrs by WST-8 assay; type: functional, cell-based; outline: as §4
[12] = tested on: PC-3; test: Cytotoxicity against human PC3 cells at 3 uM after 48 hrs by WST-8 assay; type: functional, cell-based; outline: as §4
[13] = tested on: A549; test: Cytotoxicity against human A549 cells at 3 uM after 48 hrs by WST-8 assay; type: functional, cell-based; outline: as §4
[14] = tested on: HT-1080; test: Cytotoxicity against human HT1080 cells at 3 uM after 48 hrs by WST-8 assay; type: functional, cell-based; outline: as §4
[15] = tested on: PC-3; test: Cytotoxicity against human PC3 cells at 100 uM after 6 hrs by WST-8 assay; type: functional, cell-based
Outline: (§5)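 WST-8 viability read at 450 nm after 6 h exposure to 100 μM compound. Reagent incubated 0.5 h at 37 °C. A549 and PC-3 were kept in RPMI-1640 + 10% FBS; HT1080 in DMEM + 10% FBS.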

[16] = tested on: A549; test: Cytotoxicity against human A549 cells at 100 uM after 6 hrs by WST-8 assay; type: functional, cell-based; outline: as §5
[17] = tested on: HT-1080; test: Cytotoxicity against human HT1080 cells at 100 uM after 6 hrs by WST-8 assay; type: functional, cell-based; outline: as §5
[18] = tested on: VCaP; test: Induction of morphological changes in human VCaP cells at 3 uM after 24 hrs by phase contrast microscopic analysis; type: functional, cell-based
Outline: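 VCaP cells were treated 24 h with 3 μM compound and imaged by phase-contrast microscopy.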

[19] = tested on: VCaP; test: Induction of apoptosis in human VCaP cells assessed as caspase-3 activation at 1 to 3 uM after 24 hrs by Western blot analysis; type: functional, cell-based
Outline: (§6)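 VCaP cells were treated 24 h with compound, or with 3 μM compound plus graded pan-caspase inhibitor. Cleaved caspase-3 and cleaved PARP were detected by Western blot of SDS lysates normalized by BCA.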

[20] = tested on: VCaP; test: Induction of apoptosis in human VCaP cells assessed as increase in cleaved PARP levels at 1 to 3 uM after 24 hrs by Western blot method; type: functional, cell-based; outline: as §6
[21] = tested on: VCaP; test: Induction of apoptosis in human VCaP cells assessed as caspase-3 activation at 1 to 3 uM in presence of pan-caspase inhibitor zVAD-FMK after 24 hrs by Western blot analysis; type: functional, cell-based; outline: as §6
[22] = tested on: VCaP; test: Induction of apoptosis in human VCaP cells assessed as increase in cleaved PARP levels at 1 to 3 uM in presence of pan-caspase inhibitor zVAD-FMK after 24 hrs by Western blot analysis; type: functional, cell-based; outline: as §6
[23] = tested on: VCaP; test: Induction of apoptosis in human VCaP cells assessed as viable cells at 3 uM after 24 hrs by Annexin V-FITC/propidium iodide staining-based flow cytometry (reference value: 98.9%); type: functional; settings: read-out: Activity
[24] = tested on: VCaP; test: Induction of apoptosis in human VCaP cells assessed as early apoptotic cells at 3 uM after 24 hrs by Annexin V-FITC/propidium iodide staining-based flow cytometry (reference value: 0.5%); type: functional
[25] = tested on: VCaP; test: Induction of apoptosis in human VCaP cells assessed as late apoptotic cells at 3 uM after 24 hrs by Annexin V-FITC/propidium iodide staining-based flow cytometry (reference value: 0.1%); type: functional
[26] = tested on: VCaP; test: Induction of apoptosis in human VCaP cells assessed as necrotic cells at 3 uM after 24 hrs by Annexin V-FITC/propidium iodide staining-based flow cytometry (reference value: 0.5%); type: functional
[27] = tested on: VCaP; test: Induction of apoptosis in human VCaP cells assessed as viable cells at 3 uM in presence of pan-caspase inhibitor zVAD-FMK after 24 hrs by Annexin V-FITC/propidium iodide staining-based flow cytometry (reference value: 98.9%); type: functional; settings: read-out: Activity
[28] = tested on: VCaP; test: Induction of apoptosis in human VCaP cells assessed as early apoptotic cells at 3 uM in presence of pan-caspase inhibitor zVAD-FMK after 24 hrs by Annexin V-FITC/propidium iodide staining-based flow cytometry (reference value: 0.5%); type: functional
[29] = tested on: VCaP; test: Induction of apoptosis in human VCaP cells assessed as late apoptotic cells at 3 uM in presence of pan-caspase inhibitor zVAD-FMK after 24 hrs by Annexin V-FITC/propidium iodide staining-based flow cytometry (reference value: 0.1%); type: functional
[30] = tested on: VCaP; test: Induction of apoptosis in human VCaP cells assessed as necrotic cells at 3 uM in presence of pan-caspase inhibitor zVAD-FMK after 24 hrs by Annexin V-FITC/propidium iodide staining-based flow cytometry (reference value: 0.5%); type: functional
[31] = tested on: VCaP; test: Induction of apoptosis in human VCaP cells assessed as caspase-3 activation at 3 uM in presence of proteasome inhibitor MG132 after 9 hrs by Western blot method; type: functional, cell-based
Outline: (§7)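 VCaP cells were incubated 9 h with 3 μM compound and/or 10 μM proteasome inhibitor. Apoptotic markers were assessed by Western blot.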

[32] = tested on: VCaP; test: Induction of apoptosis in human VCaP cells assessed as increase in cleaved PARP levels at 3 uM in presence of proteasome inhibitor MG132 after 9 hrs by Western blot method; type: functional, cell-based; outline: as §7

T1 sequence (P10275 whole entry, looked up): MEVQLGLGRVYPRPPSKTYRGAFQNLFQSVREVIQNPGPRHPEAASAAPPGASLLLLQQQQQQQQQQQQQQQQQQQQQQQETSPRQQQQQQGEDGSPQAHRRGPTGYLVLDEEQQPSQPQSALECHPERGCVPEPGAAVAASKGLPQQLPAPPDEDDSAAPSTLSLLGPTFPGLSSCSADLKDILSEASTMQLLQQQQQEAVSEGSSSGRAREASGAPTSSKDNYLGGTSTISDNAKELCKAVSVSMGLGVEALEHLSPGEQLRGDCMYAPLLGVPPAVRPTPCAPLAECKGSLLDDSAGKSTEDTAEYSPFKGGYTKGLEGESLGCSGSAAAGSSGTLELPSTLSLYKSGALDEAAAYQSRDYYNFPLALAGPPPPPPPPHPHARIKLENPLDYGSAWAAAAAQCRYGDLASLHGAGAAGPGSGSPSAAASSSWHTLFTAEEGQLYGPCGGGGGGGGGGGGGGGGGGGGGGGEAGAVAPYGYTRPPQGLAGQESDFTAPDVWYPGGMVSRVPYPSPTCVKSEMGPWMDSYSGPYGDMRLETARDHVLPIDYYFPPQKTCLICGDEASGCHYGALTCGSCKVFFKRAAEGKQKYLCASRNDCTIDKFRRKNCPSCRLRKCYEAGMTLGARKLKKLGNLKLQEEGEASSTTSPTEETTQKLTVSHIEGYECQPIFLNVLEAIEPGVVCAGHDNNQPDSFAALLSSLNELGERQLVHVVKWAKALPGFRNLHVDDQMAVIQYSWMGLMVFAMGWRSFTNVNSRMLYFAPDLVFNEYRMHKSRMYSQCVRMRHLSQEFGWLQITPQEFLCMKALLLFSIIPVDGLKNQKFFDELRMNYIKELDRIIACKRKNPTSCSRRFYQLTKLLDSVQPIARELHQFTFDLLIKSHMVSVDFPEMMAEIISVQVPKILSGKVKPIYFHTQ
T1 sequence (Q13490 whole entry, looked up): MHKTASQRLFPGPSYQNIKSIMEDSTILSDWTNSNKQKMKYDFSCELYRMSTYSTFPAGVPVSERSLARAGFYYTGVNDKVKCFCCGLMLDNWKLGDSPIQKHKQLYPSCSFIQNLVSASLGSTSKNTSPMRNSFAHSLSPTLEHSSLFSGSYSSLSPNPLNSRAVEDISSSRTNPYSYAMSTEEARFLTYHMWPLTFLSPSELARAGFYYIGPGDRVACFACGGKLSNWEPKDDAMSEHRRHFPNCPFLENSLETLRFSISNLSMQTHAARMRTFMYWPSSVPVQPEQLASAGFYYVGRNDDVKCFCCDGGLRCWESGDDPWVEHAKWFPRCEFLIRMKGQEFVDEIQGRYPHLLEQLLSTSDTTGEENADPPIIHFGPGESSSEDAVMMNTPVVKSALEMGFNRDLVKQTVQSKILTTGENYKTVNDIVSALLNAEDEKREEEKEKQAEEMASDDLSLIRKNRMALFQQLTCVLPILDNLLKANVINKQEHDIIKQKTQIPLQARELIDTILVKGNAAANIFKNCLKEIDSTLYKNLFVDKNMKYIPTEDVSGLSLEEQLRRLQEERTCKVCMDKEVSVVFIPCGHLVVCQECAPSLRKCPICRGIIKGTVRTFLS

CN[C@@H](C)C(=O)N[C@H](C(=O)N1CCC[C@H]1c1nc(C(=O)c2cccc(OCCOCCOCCOCCOc3ccc(Cn4c(C)c(C#N)c(-c5ccc(C#N)cc5)c4C)cc3)c2)cs1)C1CCCCC1
Activity [1]: Active
Activity [2]: Active
Activity [3]: Tde
Activity [4]: inactive
Activity [5]: inactive
Activity [6]: Active
Activity [7]: Active
Activity [8]: Active
Activity [9]: Active
Activity [10]: Active
Activity [11]: Active
Activity [12]: inactive
Activity [13]: inactive
Activity [14]: inactive
Activity [15]: Active
Activity [16]: Active
Activity [17]: Active
Activity [18]: Active
Activity [19]: Active
Activity [20]: Active
Activity [21]: inactive
Activity [22]: inactive
viability at 3 µM [23]: 87.7%
Activity [24]: 11.6%
Activity [25]: 0.4%
Activity [26]: 0.3%
viability at 3 µM [27]: 96.8%
Activity [28]: 1.5%
Activity [29]: 0.6%
Activity [30]: 1.1%
Activity [31]: inactive
Activity [32]: inactive
